Experimental data as given in ChEMBL document CHEMBL4020804, “Minor phenolics from Angelica keiskei and their proliferative effects on Hep3B cells” (Bioorg Med Chem Lett, 2017).

How the values were obtained:
[1] = test system: Hep 3B2; experiment: Cytoprotective activity against GOX-induced oxidative stress in human Hep3B cells assessed as cell survival at 10 uM treated for 5 hrs with 15 mU/ml GOX challenge by MTT assay (reference value: 41.51 +/- 1.39%); assay type: functional; details: read-out: Survival
[2] = test system: Hep 3B2; experiment: Cytoprotective activity against GOX-induced oxidative stress in human Hep3B cells assessed as cell survival at 1 uM treated for 5 hrs with 15 mU/ml GOX challenge by MTT assay (reference value: 41.51 +/- 1.39%); assay type: functional; details: read-out: Survival
[3] = test system: Hep 3B2; experiment: Cytoprotective activity against GOX-induced cytotoxicity in human Hep3B cells assessed as LDH release at 0.1 uM treated for 5 hrs with 15 mU/ml GOX challenge by spectrophotometric method (reference value: 60.94 +/- 1.18%); assay type: functional
[4] = test system: Hep 3B2; experiment: Cytoprotective activity against GOX-induced oxidative stress in human Hep3B cells assessed as cell survival at 0.1 uM treated for 5 hrs with 15 mU/ml GOX challenge by MTT assay (reference value: 41.51 +/- 1.39%); assay type: functional; details: read-out: Survival
[5] = test system: Hep 3B2; experiment: Cytoprotective activity against GOX-induced cytotoxicity in human Hep3B cells assessed as LDH release at 100 uM treated for 5 hrs with 15 mU/ml GOX challenge by spectrophotometric method (reference value: 60.94 +/- 1.18%); assay type: functional
[6] = test system: Hep 3B2; experiment: Proliferative activity against human Hep3B cells assessed as cell viability after 4 days by cell counting method; assay type: functional, cell-based
In short: (§1)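 Hep3B kept in DMEM/10% FBS, 37°C, 5% CO2, then seeded at 1×10^5 cells/ml in medium containing compound (0.1–100 μM; DMSO-only control) in monolayer. Cells were checked daily by microscope for attachment and morphology, and counted after 4 days, in triplicate, in three independent experiments. Counts are given as % of the 0 μM group.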

[7] = test system: Hep 3B2; experiment: Cytoprotective activity against GOX-induced oxidative stress in human Hep3B cells assessed as cell survival at 100 uM treated for 5 hrs with 15 mU/ml GOX challenge by MTT assay (reference value: 41.51 +/- 1.39%); assay type: functional; details: read-out: Survival
[8] = test system: Hep 3B2; experiment: Proliferative activity against human Hep3B cells assessed as cell viability at 1 uM after 4 days by cell counting method relative to control; assay type: functional; details: 96 h, read-out: Activity; in short: as §1
[9] = test system: NIH3T3; experiment: Cytoprotective activity against GOX-induced oxidative stress in mouse NIH/3T3 cells assessed as increase in cell survival treated for 5 hrs with 15 mU/ml GOX challenge by MTT assay; assay type: functional, cell-based
In short: (§2)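 Cells plated at 7×10^4 per well; next day exposed for 5 h to compound (0.1–100 μM) with 15 mU/ml glucose oxidase in growth medium. Viability expressed relative to GOX-free cells; α-tocopherol positive control.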

[10] = test system: Hep 3B2; experiment: Cytoprotective activity against GOX-induced oxidative stress in human Hep3B cells assessed as increase in cell survival treated for 5 hrs with 15 mU/ml GOX challenge by MTT assay; assay type: functional, cell-based; in short: as §2
[11] = test system: Hep 3B2; experiment: Cytotoxicity against human Hep3B cells assessed as effect on cell morphology at 0.1 to 100 uM measured every day during 4 days incubation period by microscopic method; assay type: cell-based; details: hep 3b2, 96 h; in short: as §1
[12] = test system: NIH3T3; experiment: Cytoprotective activity against GOX-induced cytotoxicity in mouse NIH/3T3 cells assessed as decrease in LDH release treated for 5 hrs with 15 mU/ml GOX challenge by spectrophotometric method; assay type: functional, cell-based
[13] = test system: Hep 3B2; experiment: Proliferative activity against human Hep3B cells assessed as cell viability at 100 uM after 4 days by cell counting method relative to control; assay type: functional; details: 96 h, read-out: Activity; in short: as §1
[14] = test system: NIH3T3; experiment: Cytoprotective activity against GOX-induced oxidative stress in mouse NIH/3T3 cells assessed as cell survival at 1 uM treated for 5 hrs with 15 mU/ml GOX challenge by MTT assay (reference value: 42.71 +/- 2.10%); assay type: functional; details: NIH3T3, 5 h, read-out: Survival
[15] = test system: Hep 3B2; experiment: Proliferative activity against human Hep3B cells assessed as cell viability at 0.1 uM after 4 days by cell counting method relative to control; assay type: functional; details: 96 h, read-out: Activity; in short: as §1
[16] = test system: NIH3T3; experiment: Cytoprotective activity against GOX-induced cytotoxicity in mouse NIH/3T3 cells assessed as LDH release at 100 uM treated for 5 hrs with 15 mU/ml GOX challenge by spectrophotometric method (reference value: 63.34 +/- 1.85%); assay type: functional
[17] = test system: NIH3T3; experiment: Cytoprotective activity against GOX-induced oxidative stress in mouse NIH/3T3 cells assessed as cell survival at 10 uM treated for 5 hrs with 15 mU/ml GOX challenge by MTT assay (reference value: 42.71 +/- 2.10%); assay type: functional; details: NIH3T3, 5 h, read-out: Survival
[18] = test system: Hep 3B2; experiment: Cytoprotective activity against GOX-induced cytotoxicity in human Hep3B cells assessed as LDH release at 1 uM treated for 5 hrs with 15 mU/ml GOX challenge by spectrophotometric method (reference value: 60.94 +/- 1.18%); assay type: functional
[19] = test system: Hep 3B2; experiment: Cytoprotective activity against GOX-induced cytotoxicity in human Hep3B cells assessed as LDH release at 10 uM treated for 5 hrs with 15 mU/ml GOX challenge by spectrophotometric method (reference value: 60.94 +/- 1.18%); assay type: functional
[20] = test system: Hep 3B2; experiment: Cytoprotective activity against GOX-induced cytotoxicity in human Hep3B cells assessed as decrease in LDH release treated for 5 hrs with 15 mU/ml GOX challenge by spectrophotometric method; assay type: functional, cell-based
[21] = test system: NIH3T3; experiment: Cytoprotective activity against GOX-induced oxidative stress in mouse NIH/3T3 cells assessed as cell survival at 100 uM treated for 5 hrs with 15 mU/ml GOX challenge by MTT assay (reference value: 42.71 +/- 2.10%); assay type: functional; details: NIH3T3, 5 h, read-out: Survival
[22] = test system: NIH3T3; experiment: Cytoprotective activity against GOX-induced cytotoxicity in mouse NIH/3T3 cells assessed as LDH release at 0.1 uM treated for 5 hrs with 15 mU/ml GOX challenge by spectrophotometric method (reference value: 63.34 +/- 1.85%); assay type: functional
[23] = test system: Hep 3B2; experiment: Cytotoxicity against human Hep3B cells assessed as effect on cell attachment at 0.1 to 100 uM measured every day during 4 days incubation period by microscopic method; assay type: cell-based; details: hep 3b2, 96 h; in short: as §1
[24] = test system: NIH3T3; experiment: Cytoprotective activity against GOX-induced cytotoxicity in mouse NIH/3T3 cells assessed as LDH release at 1 uM treated for 5 hrs with 15 mU/ml GOX challenge by spectrophotometric method (reference value: 63.34 +/- 1.85%); assay type: functional
[25] = test system: NIH3T3; experiment: Cytoprotective activity against GOX-induced oxidative stress in mouse NIH/3T3 cells assessed as cell survival at 0.1 uM treated for 5 hrs with 15 mU/ml GOX challenge by MTT assay (reference value: 42.71 +/- 2.10%); assay type: functional; details: NIH3T3, 5 h, read-out: Survival
[26] = test system: Hep 3B2; experiment: Proliferative activity against human Hep3B cells assessed as cell viability at 10 uM after 4 days by cell counting method relative to control; assay type: functional; details: 96 h, read-out: Activity; in short: as §1
[27] = test system: NIH3T3; experiment: Cytoprotective activity against GOX-induced cytotoxicity in mouse NIH/3T3 cells assessed as LDH release at 10 uM treated for 5 hrs with 15 mU/ml GOX challenge by spectrophotometric method (reference value: 63.34 +/- 1.85%); assay type: functional

Structure (SMILES)	viability at 10 µM [1] [%]	viability at 1 µM [2] [%]	Activity [3] [%]	viability at 0.1 µM [4] [%]	Activity [5] [%]	Activity [6]	viability at 100 µM [7] [%]	viability at 1 µM [8] [%]	Activity [9]	Activity [10]	Activity [11]	Activity [12]	viability at 100 µM [13] [%]	viability at 1 µM [14] [%]	viability at 0.1 µM [15] [%]	Activity [16] [%]	viability at 10 µM [17] [%]	Activity [18] [%]	Activity [19] [%]	Activity [20]	other results
O=C(CCc1ccc(O)cc1)c1ccc(O)cc1O [DAVIDIGENIN]	94.9	83.4	22.37	59.3	4.16	Dose-dependent effect	104	106	Dose-dependent effect	Dose-dependent effect	Non-Toxic	Dose-dependent effect	140	84	104	3.1	113	18.61	11.83	Dose-dependent effect	viability at 100 µM [21]: 123%; Activity [22]: 24.04%; Activity [23]: Non-Toxic; Activity [24]: 15.74%; viability at 0.1 µM [25]: 60.6%; viability at 10 µM [26]: 116%; Activity [27]: 12.69%
O=C(/C=C/c1ccc(O)cc1)c1ccc(O)cc1O [ISOLIQUIRITIGENIN]	66.2	62.9	27.14	41.9	10.1	Dose-dependent effect	75.3	103	Dose-dependent effect	Dose-dependent effect	Non-Toxic	Dose-dependent effect	126	59.2	101	8.85	71.9	24.29	21.06	Dose-dependent effect	viability at 100 µM [21]: 82.9%; Activity [22]: 44.26%; Activity [23]: Non-Toxic; Activity [24]: 26.03%; viability at 0.1 µM [25]: 44.8%; viability at 10 µM [26]: 109%; Activity [27]: 22.67%
C=C(C)[C@H]1CC[C@](C)([C@@H](O)Cc2c(O)ccc(C(=O)/C=C/c3ccc(O)cc3)c2O)O1 (racemic)	65.4	60.5	26.09	45.2	6.99	Dose-dependent effect	76.8	101	Dose-dependent effect	Dose-dependent effect	Non-Toxic	Dose-dependent effect	116	61.4	100	6.22	66.4	20.91	14.03	Dose-dependent effect	viability at 100 µM [21]: 81.8%; Activity [22]: 28.31%; Activity [23]: Non-Toxic; Activity [24]: 20.91%; viability at 0.1 µM [25]: 44.9%; viability at 10 µM [26]: 102%; Activity [27]: 15.76%
C/C(=C\Cc1c(O)ccc(C(=O)/C=C/c2ccc(O)cc2)c1O)CCC(=O)O	57.1	45.5	30.97	44.3	7.6	Dose-dependent effect	74.1	100	Dose-dependent effect	Dose-dependent effect	Non-Toxic	Dose-dependent effect	115	44.7	100	6.96	57.8	20.34	16.93	Dose-dependent effect	viability at 100 µM [21]: 74.5%; Activity [22]: 36.37%; Activity [23]: Non-Toxic; Activity [24]: 20.71%; viability at 0.1 µM [25]: 43.2%; viability at 10 µM [26]: 107%; Activity [27]: 18.78%
